Among the data in ChEMBL document CHEMBL3877298, “Discovery of benzimidazole derivatives as modulators of mitochondrial function: A potential treatment for Alzheimer's disease” (Eur J Med Chem, 2017) are Activity, viability and inhibition values, retold here.

For orientation: inhibition means the drop in the measured response relative to a control, in per cent.

Series [1] concerns the target Translocator protein (Mus musculus) (UniProt P50637). The experiment in a line: Inhibition of TSPO in mouse HT22 cells assessed as protection against amyloid beta (1 to 42)-induced mitochondrial membrane potential loss by measuring recovery of mitochondrial membrane potential at 5 uM preincubated for 10 mins followed by amyloid beta (1 to 42) addition measured every 1 hr for 3 hrs by JC1 staining based fluorescence assay relative to control. It is filed as cell-based. Also noted: scale not given: the % may be the effect or the level left. As to conditions: HT-22. An outline of the steps:
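HT22 cells at 30,000 per well were loaded with 7.5 µM JC-1 in phenol red-free Opti-MEM for 1 h 15 min at 37 °C, then washed. Cells were treated with compound (5 µM) and Aβ1-42 (5 µM); vehicle wells received DMSO. Green (485/535) and red (560/595) fluorescence were read hourly for 3 h. Recovery was normalised between Aβ-damaged (0%) and normal (100%) ratio.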

For series [2] the target is unchanged. Description: Inhibition of TSPO in mouse HT22 cells assessed as protection against amyloid beta (1 to 42)-induced mitochondrial membrane potential loss by measuring recovery of ATP production at 5 uM preincubated for 10 mins followed by amyloid beta (1 to 42) addition measured after 7 hrs by luciferase reporter gene assay relative to control. The class given is cell-based. Also noted: scale not given: the % may be the effect or the level left. The conditions noted are these: HT-22. Put shortly: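 HT22 cells at 7000 per well were given compound (5 µM) for 10 min at 37 °C, then Aβ1-42 (5 µM) or DMSO vehicle, and incubated 7 h. Cells were washed, lysed in 1% Triton X-100, and protein-equalised by BCA. ATP was measured by luciferin/luciferase luminescence and normalised to vehicle.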

Series [3] is described as follows: Cytotoxicity against mouse HT22 cells assessed as cell viability at 5 uM after 24 hrs by MTT assay relative to control. As to conditions: read-out: Activity. The class given is toxicity, HT-22. Put shortly:
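MTT was added for 2 h, then solubilising solution (10% Triton X-100 in isopropanol with 0.1 M HCl) for 2 h more. Absorbance read at 560 nm; % inhibition normalised to vehicle, and viability taken from compound-only wells.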
For orientation: Tetrazolium dyes change colour on reduction, which living cells bring about.

For series [4], the target named is Translocator protein (Mus musculus) (UniProt P50637). Description: Inhibition of TSPO in mouse HT22 cells assessed as inhibition of amyloid beta (1 to 42)-induced toxicity at 5 uM after 24 hrs by MTT assay relative to control. It is filed as cell-based. The conditions noted are these: HT-22. An outline of the steps: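 HT22 cells at 5000 per well were treated with compound (5 µM), with or without Aβ1-42 (5 µM), for 24 h at 37 °C. MTT was added for 2 h, then solubilising solution (10% Triton X-100 in isopropanol with 0.1 M HCl) for 2 h more. Absorbance read at 560 nm; % inhibition normalised to vehicle, and viability taken from compound-only wells.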
Translocator protein (Mus musculus), sequence (P50637 whole entry, looked up): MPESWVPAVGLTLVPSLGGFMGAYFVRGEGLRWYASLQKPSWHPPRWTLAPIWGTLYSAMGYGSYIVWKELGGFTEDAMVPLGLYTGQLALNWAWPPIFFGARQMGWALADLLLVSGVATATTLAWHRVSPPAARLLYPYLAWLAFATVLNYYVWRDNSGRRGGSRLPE

For series [5] the target is unchanged. Description: Inhibition of TSPO in mouse HT22 cells assessed as inhibition of amyloid beta (1 to 42)-induced ROS generation at 5 uM after 6 hrs by DCFDA staining based fluorescence assay relative to control. The class given is cell-based. As to conditions: HT-22.

On to `O=C(Cn1c(SCc2ccc(F)cc2)nc2ncccc21)Nc1ccc2c(c1)OCO2`, for which the Activity in series [1] was -7%.

As to `COc1ccc(OC)c(-c2nc3ccccc3n2CC(=O)Nc2cc(C(C)C)ccc2C)c1`, the Activity in series [1] amounted to 41%.

For `O=C(Cn1c(-c2cc(Cl)ccc2Cl)nc2ccccc21)Nc1cc(Cl)cc(Cl)c1`, the Activity in series [2] came to 0%; in series [1], 91%. Besides, the viability at 24 h, 5 µM in series [3] turned out to be 107%.

Turning to `COc1ccc(OC)c(Cc2nc3ccccc3n2CC(=O)Nc2cc(Cl)cc(Cl)c2)c1`, the inhibition in series [4] was 12%; in series [5] it was 0%. The Activity was determined as 94% in series [2] and 68% in series [1]. The viability at 24 h, 5 µM in series [3] was 81 to 82%.

With `C=CCN(C(=O)Cn1c(SCc2ccc(F)cc2)nc2ccncc21)c1ccccc1`, in series [1], the Activity was -1%.

In the case of `CCN1CCCC1CNC(=O)c1ccc(Cn2c(CC(=O)Nc3cc(C(C)C)ccc3C)nc3ccccc32)cc1` (stereo unspecified), in series [1], the Activity was determined as 68%.

For the compound `CC[C@@H](C(=O)Nc1ccccc1OC)n1c(SCc2ccc(C)cc2)nc2ccncc21`, the Activity in series [1] came to 43%.

With `O=C(CCn1c(-c2ccc(Cl)cc2)nc2ccccc21)Nc1ccccc1F`, in series [1], the Activity came out at 65%.

Regarding `Cc1ccc(C(C)C)cc1NC(=O)Cc1nc2ccccc2n1Cc1ccc(C(=O)NCCCN(C)C)cc1`, the Activity in series [2] amounted to 14%; in series [1] it was 68%. Further, the viability at 24 h, 5 µM in series [3] was 97%.

`COc1ccc(NC(=O)Cn2c(SCc3cc(C)ccc3C)nc3ccncc32)c(OC)c1OC`: in series [1], the Activity was found to be 43%.

In the case of `O=C(Cn1c(Cc2ccccc2)nc2ccccc21)Nc1cc(Oc2ccc(-c3ccccc3)cc2)ccc1F`, the Activity in series [1] came out at 0%.

In the case of `O=C(Cn1c(-c2cc(Cl)ccc2Cl)nc2cc(Cl)ccc21)Nc1cc(Cl)cc(Cl)c1`, the Activity in series [1] amounted to 77%.

`O=C(NCCCN1CCCC1)c1ccc(Cn2c(Cc3c(Cl)cccc3Cl)nc3ccccc32)cc1`: the inhibition in series [4] worked out at 12%; in series [5], 15%. Further, the Activity in series [2] is 31%; in series [1] it was 79%. In addition, in series [3], the viability at 24 h, 5 µM was in the range of 100 to 101%.

For the compound `O=C(NCCCN1CCOCC1)c1ccc(Cn2c(Cc3c(Cl)cccc3Cl)nc3ccccc32)cc1`, the Activity amounted to 1% in series [2] and 76% in series [1]. Besides, the viability at 24 h, 5 µM in series [3] came out at 98%.

Regarding `O=C(NCCCc1ccco1)c1ccc(Cn2c(SCc3ccc(F)cc3)nc3ncccc32)cc1`, in series [1], the Activity stood at 52%.

As for `Cc1cccc(C(C)(C)C)c1NC(=O)Cn1c(-c2ccccc2)nc2ccccc21`, the inhibition in series [4] was determined as 16%; in series [5], 0%. The Activity in series [2] is 55%; in series [1] it was 65%. Also, the viability at 24 h, 5 µM in series [3] was 65 to 95%.

Regarding `CCC1CCCCN1C(=O)Cn1c(SCc2cccc(C(F)(F)F)c2)nc2ncccc21` (stereo unspecified), the Activity in series [1] is 25%.

For `O=C(Cn1c(-c2ccccc2)nc2ccccc21)Nc1cc(Cl)cc(Cl)c1`, the Activity in series [1] turned out to be 69%.

In the case of `CCCSCCNC(=O)c1ccc(Cn2c(SCc3ccccc3)nc3ncccc32)cc1`, the Activity in series [1] was determined as 23%.

As to `CC(C)(C)c1cc(NC(=O)Cn2c(Cc3ccc(Cl)c(Cl)c3)nc3ccccc32)cc(C(C)(C)C)c1`, in series [1], the Activity came out at 42%.

`CCCN(CCC)C(=O)Cn1c(SCc2ccc(F)cc2)nc2ccccc21`: the Activity in series [2] was 20%; in series [1] it was 57%.

As to `CCCSCCCNC(=O)c1ccc(CSc2nc3ncccc3n2Cc2cccc(C)c2)cc1`, in series [1], the Activity is 58%.

Consider `CCN1CCCC1CNC(=O)c1ccc(Cn2c(SCc3ccc(F)cc3)nc3ncccc32)cc1` (stereo unspecified), for which the Activity in series [1] was 61%.

Regarding `Cc1cccc(C(C)(C)C)c1NC(=O)Cn1c(-c2cc(Cl)ccc2Cl)nc2ccccc21`, the Activity in series [1] turned out to be 41%.

As for `Cc1ccc(C(C)C)cc1NC(=O)Cn1c(Cc2ccccc2)nc2ccccc21`, the Activity in series [1] was 24%.

`Cc1ccc(C(C)C)cc1NC(=O)Cc1nc2ccccc2n1Cc1ccc(C(=O)NCCCN2CCCCC2)cc1`: the Activity in series [2] stood at 23%; in series [1], 80%. The viability at 24 h, 5 µM in series [3] came out at 100%.

As to `O=C(Cn1c(-c2cc(Cl)ccc2Cl)nc2ccc(Cl)cc21)Nc1cc(Cl)cc(Cl)c1`, the Activity in series [1] came to 18%.

As to `Cc1ccc(C(C)C)cc1NC(=O)Cn1c(-c2ccccc2)nc2ccccc21`, the Activity in series [2] came out at 19%; in series [1], 63%. Moreover, the viability at 24 h, 5 µM in series [3] came to 67%.

As for `Cc1ccc(C(C)C)c(OC[C@H](O)Cn2c(Cc3ccccc3)nc3ccccc32)c1`, the Activity in series [1] stood at 53%.

Turning to `CC(C)(C)c1cc(NC(=O)Cn2c(-c3ccccc3)nc3ccccc32)cc(C(C)(C)C)c1`, the Activity in series [2] was found to be 4%; in series [1] it was 86%. In addition, in series [3], the viability at 24 h, 5 µM worked out at 71%.

Regarding `Cc1cccc(C(C)(C)C)c1NC(=O)Cn1c(Cc2ccccc2)nc2ccccc21`, the Activity in series [1] worked out at 38%.

With `CN1CCN(CCCNC(=O)c2ccc(Cn3c(Cc4c(Cl)cccc4Cl)nc4ccccc43)cc2)CC1`, the Activity in series [1] is 86%.

For `Cc1ccc(C(C)C)cc1NC(=O)Cn1c(-c2cc(Cl)ccc2Cl)nc2ccccc21`, the results for the Activity in series [2] and in series [1] were 0% and 91%, respectively. Moreover, the viability at 24 h, 5 µM in series [3] turned out to be 93%.

Turning to `CCCN(CCC)C(=O)Cn1c(SCc2cccc(Cl)c2)nc2ccncc21`, the Activity in series [1] was found to be 34%.

Take `COc1ccc(OC)c(Cc2nc3ccccc3n2CC(=O)Nc2cc(C(C)C)ccc2C)c1`: the Activity in series [2] was 0%; in series [1], 81%. Besides, in series [3], the viability at 24 h, 5 µM was 96%.

On to `O=C(NCCN1CCOCC1)c1ccc(Cn2c(SCc3ccc(F)cc3)nc3ncccc32)cc1`, for which the Activity in series [1] was determined as 47%.

In the case of `CN(C)C(=O)c1ccc(Cn2c(Cc3c(Cl)cccc3Cl)nc3ccccc32)cc1`, the Activity in series [1] stood at 73%.

Regarding `Cc1ccc(C(C)C)cc1NC(=O)Cn1c(-c2cc(Cl)ccc2Cl)nc2cc(Cl)ccc21`, the Activity worked out at 3% in series [2] and 60% in series [1]. Also, in series [3], the viability at 24 h, 5 µM came to 78%.

For the compound `O=C(NCCCc1cccs1)c1ccc(Cn2c(SCc3ccc(F)cc3)nc3ncccc32)cc1`, the Activity in series [1] was determined as 46%.

As to `Cc1ccc(C(C)C)cc1NC(=O)Cn1c(Cc2ccc(Cl)c(Cl)c2)nc2ccccc21`, the Activity in series [1] came out at 57%.

`CC(C)(C)c1cc(NC(=O)Cn2c(Cc3ccccc3)nc3ccccc32)cc(C(C)(C)C)c1`: the Activity in series [1] came out at 29%.

Regarding `Cc1ccc(Cn2c(SCc3ccc(F)cc3)nc3ncccc32)cc1`, the Activity in series [1] came out at 15%.

In the case of `O=C(NCCN1CCCCC1)c1ccc(Cn2c(SCc3ccc(F)cc3)nc3ncccc32)cc1`, in series [1], the Activity is 45%.

For `O=C(NCCN1CCCCC1)c1ccc(Cn2c(Cc3c(Cl)cccc3Cl)nc3ccccc32)cc1`, the results for the Activity in series [2] and in series [1] were 4% and 89%, respectively. Further, in series [3], the viability at 24 h, 5 µM amounted to 87%.

As to `COc1ccc(OC)c(-c2nc3ccccc3n2CC(=O)Nc2cc(Oc3ccc(-c4ccccc4)cc3)ccc2F)c1`, the Activity in series [1] came to 0%.

Take `Cc1c(Cl)cccc1NC(=O)Cn1c(SCc2ccccc2F)nc2ccncc21`: the Activity in series [1] came out at 30%.

In the case of `CCN(CC)CCCNC(=O)c1ccc(Cn2c(SCc3ccc(F)cc3)nc3ncccc32)cc1`, the Activity in series [1] was 38%.

Consider `COc1ccc(CC(=O)Cn2c(SCc3ccc(F)cc3)nc3ccncc32)c(OC)c1`, for which, in series [1], the Activity was determined as 34%.

Take `CN1CCC(NC(=O)c2ccc(Cn3c(Cc4c(Cl)cccc4Cl)nc4ccccc43)cc2)CC1`: the figures for the Activity in series [2] and in series [1] were 8% and 81%, respectively. Besides, the viability at 24 h, 5 µM in series [3] worked out at 94%.

In the case of `O=C(c1ccc(CSc2nc3ncccc3n2Cc2ccc(F)cc2)cc1)N1CCCCC1`, the Activity in series [1] came to 37%.

Take `COc1ccc(NC(=O)Cn2c(SCc3ccc(C)cc3)nc3ccncc32)c(OC)c1OC`: the Activity in series [1] amounted to 27%.
